# STAT1 activator: STAT1 signaling activation | NIH 3T3 STAT1-luciferase reporter, IFN-gamma, luminescence; 100% = IFN-gamma alone, no compound | activation (% of control), % at 5.5 µM | 200,000 compounds, 2.6% hits;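 active means activation above the screen-wide mean activation plus 3 SD, cut at about 130% in these data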;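 further: raw ratio to IFN-gamma control signal so 100% means no change and 0% no light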
# STAT3 blocker: STAT3 signaling inhibition | U3A cells, IL-6 STAT3-luciferase reporter, luminescence; host cell line lacks STAT1 | 190,000 compounds, 0.89% hits | AID 862 | inhibition, % at 5.5 µM;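 active means inhibition above the mean inhibition across all screened compounds plus 3 SD, cut at about 44% in these data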;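 further: 0% = DMSO only wells and 100% = 100 µM nifuroxazide control wells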
# STAT3 act: STAT3 signaling activation. 190,000 compounds, 0.91% hits. activation (% of control), % at 5.6 µM. U3A cells, IL-6 STAT3-luciferase reporter, luminescence; 100% = signal with IL-6 EC80 alone;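 active means activation above the screen-wide mean of compound activation plus 3 SD, cut at about 130% in these data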;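 further: 0% = background luminescence of wells with medium and substrate only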
#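 System – human U3A cells carrying STAT3-luciferase construct · Probe or stimulus – Interleukin-6, 33 ng/mL · Schedule – compound 1 h, then IL-6 6 h at 37 °C · Signal – luminescence from STAT3-driven luciferase reporter · Evaluation – percent of IL-6-only median luminescence · Benchmarks – IL-6-only high control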
# NF-kB expr up: raises NF-kB expression in human neuronal cells; 190,000 compounds, 1.6% hits; fold change at 12.5 µM; AID 1239; NF-kB reporter expression; hits give high values; in the data active means fold change above about 3.3
# STAT1 inh: reduces IFN-gamma driven STAT1 reporter signal. NIH 3T3 STAT1-luciferase reporter, luminescence. 200,000 compounds, 0.35% hits. inhibition, % at 5.5 µM;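 active means inhibition above a set limit, the mean inhibition across all tested compounds plus 3 SD, cut at about 34% in these data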;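 further: 0% = IFN-gamma with DMSO and 100% = IFN-gamma with 300 µM nifuroxazide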
# APP 5'UTR act: activates APP 5'UTR luciferase reporter. SH-SY5Y APP 5'UTR luciferase reporter, luminescence; zero percent = DMSO vehicle wells. 190,000 compounds, 1% hits. activation, % at 2 µM. AID 1276;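 active means activation above a set limit, based on mean plus 3 SD of controls, cut at about 140% in these data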
# STAT1 activ conf: confirmation of STAT1 signaling activators; activation (% of control), % at 5.7 µM; shares compounds with STAT1 activator; NIH 3T3 STAT1-luciferase reporter, IFN-gamma potentiation, luminescence; 100% = IFN-gamma EC80 alone, no compound; AID 1262; 1,200 compounds, 97% hits;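 active means activation above a set limit carried over from the earlier primary STAT1 screen, cut at about 140% in these data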;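 further: simple ratio to median IFN-gamma plus DMSO wells so 0% means no light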
# NFkB act: NF-kappaB activation in STAT1 activator counter-screen; HEK293T NF-kB luciferase reporter, TNF-alpha stimulated, luminescence; 100% = TNF-alpha with vehicle only; activation (% of control), % at 5.7 µM; shares compounds with STAT1 activator; AID 1306; 1,200 compounds, 43% hits;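 active means activation above the mean of solvent-only control wells plus 3 SD, set per campaign, cut at about 130% in these data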;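 further: TNF-alpha given at a submaximal dose yielding about 80% of full reporter signal; values are well signal over median control so 100% means no change and 0% no light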
# STAT3 act STAT1c: human STAT3 activation in STAT1 activator counter-screen. activation (% of control), % at 5.7 µM. shares compounds with STAT1 activator. 1,200 compounds, 46% hits. U3A cells STAT3-luciferase reporter, IL-6, luminescence; cells lack STAT1; 100 = IL-6 alone, no compound effect;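 active means activation above the solvent-only control well mean plus 3 SD, set per plate batch, cut at about 110% in these data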;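 further: 0% = no luminescence and 100% = median IL-6 plus DMSO wells; higher means more STAT3 reporter activation so hits are non-selective activators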
# * hit, by the source's call; . = no result given. An excerpt weighted towards active compounds, which were near 5.1% of everything screened.
SMILES,STAT1 activator,STAT3 blocker,STAT3 act,NF-kB expr up,STAT1 inh,APP 5'UTR act,STAT1 activ conf,NFkB act,STAT3 act STAT1c
CC(=O)Nc1ccc(C(=O)NCCc2ccccc2)cc1,111,-12,108,1,-9,28,.,.,.
CC(=O)Nc1ccc2nc(-c3ccccc3)cn2c1,155*,10,91,7.6*,-58,170*,198*,115,100
ONC(=Nc1ccc(Cl)cc1)c1ccccc1,99,-6,109,1.1,1,.,.,.,.
Brc1ccc(-c2nnc(-c3ccccc3Br)o2)cc1,164*,8,98,0.93,-68,169*,216*,138*,102
CCCC(=O)Nc1nc(-c2ccc3c(c2)OCCO3)cs1,158*,8,98,4.5*,-65,141*,181*,143*,104
O=C(CN1CCN(S(=O)(=O)c2ccc3ccccc3c2)CC1)Nc1ccc2c(c1)CCC2,110,4,97,0.9,-11,-2,.,.,.
CCc1ccc(N(C(=O)c2csnn2)C(C(=O)NC(C)(C)C)c2cccnc2)cc1 (configuration not stated),99,6,100,1.2,1,3,.,.,.
O=C(Nc1nc2c(s1)C(=O)CCC2)c1ccccc1,153*,34,74,3,-58,148*,185*,111,96
O=C(CNCCO)N1CCc2ccccc21,99,-12,113,1.2,1,-9,.,.,.
NC(=O)c1cc2cc([N+](=O)[O-])ccc2oc1=O,98,1,99,1,2,-10,.,.,.
Cc1ccc(NCc2nc3ccccc3n2C)cc1,153*,-26,127,5.3*,-58,175*,183*,133,190*
CCNC(=S)/N=C(\N)Nc1nc(C)c2cc(C)ccc2n1,182*,-16,127,2,-91,66,179*,141*,125*
Cc1ccc(NC(=O)CN(c2ccccc2)S(=O)(=O)N(C)C)cc1,93,8,96,1.1,8,2,.,.,.
CCCCN(CCCC)c1nc2ccccc2nc1NS(=O)(=O)c1ccc(NC(C)=O)cc1,100,13,93,1,0,1,.,.,.
CC(=O)NC(NC(=S)N1CCCCCC1)C(Cl)(Cl)Cl (configuration not stated),100,12,95,.,1,1,.,.,.
O=c1c(-c2nc3ccccc3s2)cccn1Cc1ccccc1,161*,11,95,3.7*,-68,82,211*,130,106
COc1ccc(-n2c(C)cc(-c3cn4cccc(C)c4n3)c2C)cc1,100,7,103,0.98,-2,17,.,.,.
COc1ccc(NC(=O)c2noc3c2CCCCC3)cc1,169*,18,91,6.7*,-78,166*,212*,138*,102
C=CCNc1nc(-c2ccc(Cl)cc2)cs1,182*,26,80,7.5*,-90,166*,215*,141*,99
N#CC1=C2SC=C(c3ccc(Br)cc3)N2CCCC1=O,157*,13,91,6.8*,-64,176*,194*,147*,102
c1ccc(-c2csc(Nc3ncccn3)n2)cc1,157*,3,99,2.8,-64,163*,240*,113,95
Nc1nc(CCl)nc(Nc2ccccc2)n1,106,9,95,0.16,-8,15,.,.,.
COc1ccc(NC(=O)/C(Cl)=C(/Cl)S(=O)Cc2ccccc2Cl)cn1 (configuration not stated),346*,18,87,0.31,-268,-94,292*,65,133*
Oc1[nH]c2ccccc2c1N=Nc1nc2ccccc2s1,155*,-9,106,3.7*,-60,.,208*,136*,131*
